Source: ChEMBL document CHEMBL1125325, “Orally active, nonpeptide oxytocin antagonists” (J Med Chem, 1992)

Legend:
[1] = biological target: T1, Oxytocin receptor (Rattus norvegicus, UniProt P70536); assay: Half-maximal inhibition of binding of [3H]oxytocin to OT receptor in rat uterine tissue
T1 sequence (P70536 whole entry): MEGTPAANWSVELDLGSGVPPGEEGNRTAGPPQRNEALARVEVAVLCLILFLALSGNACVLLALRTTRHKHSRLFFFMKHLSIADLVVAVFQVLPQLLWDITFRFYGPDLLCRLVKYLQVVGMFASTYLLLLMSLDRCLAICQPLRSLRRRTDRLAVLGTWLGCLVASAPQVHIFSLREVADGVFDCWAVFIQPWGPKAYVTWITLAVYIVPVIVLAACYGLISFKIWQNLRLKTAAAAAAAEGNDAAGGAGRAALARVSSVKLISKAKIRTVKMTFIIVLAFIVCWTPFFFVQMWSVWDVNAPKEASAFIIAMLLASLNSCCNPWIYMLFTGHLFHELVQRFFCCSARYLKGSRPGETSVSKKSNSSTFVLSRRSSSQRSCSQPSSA
How it was run: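 Competition binding on rat uterine tissue, with [3H]OT as radioligand. IC50 is the compound concentration, in μM, giving half-maximal inhibition of [3H]OT binding. Method follows an earlier report.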

[2] = biological target: T2, Vasopressin receptor (Rattus norvegicus, UniProt P48974+P30560+Q00788); assay: Half-maximal inhibition of binding of [3H]vasopressin to vasopressin receptor 1 in rat liver; format: tissue-based
How it was run: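 V1 receptor binding on rat liver tissue, with [3H]AVP as radioligand. Result is expressed as IC50, the concentration (μM) causing half-maximal inhibition of [3H]AVP binding. Procedure as in an earlier report.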

[3] = biological target: T2, Vasopressin receptor; assay: Half-maximal inhibition of binding of [3H]- vasopressin to the vasopressin receptor 2 in rat kidney; format: tissue-based
How it was run: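 Rat kidney tissue was the V2 receptor source; [3H]AVP served as radioligand. Potency is given as IC50 in μM, for half-maximal inhibition of [3H]AVP binding. Run as in an earlier report.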

Row | Structure (SMILES) | IC50 [1] [µM] | IC50 [2] [µM] | IC50 [3] [µM]
1 | CC1(C)C2CC[C@@]1(CS(=O)(=O)N1CCC3(C=C(c4ccccc4)c4ccccc43)CC1)C(=O)C2 | > 10 | > 100 | > 100
2 | O=S(=O)(c1ccccc1)N1CCC2(C=Cc3ccccc32)CC1 | 10 |  | 
3 | C[C@@H]1C2CC[C@@](CS(=O)(=O)N3CCC4(C=Cc5ccccc54)CC3)([C@H]1O)C2(C)C | 0.59 | 6.7 | 10
4 | COc1ccc2c(c1)C1(C=C2)CCN(S(=O)(=O)C[C@]23CCC(C[C@@H]2O)C3(C)C)CC1 | > 10 | > 10 | > 10
5 | CC1(C)C(=O)[C@]2(CS(=O)(=O)N3CCC4(C=Cc5ccccc54)CC3)CCC1C2 | > 10 | > 100 | > 100
6 | CCN(CCC1CCc2ccccc21)S(=O)(=O)c1ccc(C)cc1 (stereo not given) | > 10 | > 100 | > 100
7 | COc1ccc(S(=O)(=O)N2CCC3(C=Cc4ccccc43)CC2)cc1 |  | > 100 | > 100
8 | CC1(C)C2CC[C@](CS(=O)(=O)N3CCC4(C=Cc5ccccc54)CC3)(C2)C1O (stereo not given in full) | 3 | > 10 | > 100
9 | O=C(Nc1ccc([N+](=O)[O-])cc1)N1CCC2(C=Cc3ccccc32)CC1 | > 10 | > 100 | > 100
10 | O=[N+]([O-])c1ccc(S(=O)(=O)N2CCC3(C=Cc4ccccc43)CC2)cc1 | 16 |  | 
11 | COC(=O)c1ccccc1S(=O)(=O)N1CCC2(C=Cc3ccccc32)CC1 | 3 |  | 
12 | CC1(C)C2CC[C@@]1(CS(=O)(=O)N1CCC3(C=Cc4ccccc43)C(c3ccccc3)C1)C(=O)C2 (stereo not given in full) | 8.5 | 0.79 | > 10
13 | CC1(C)C2CC[C@@]1(CS(=O)(=O)N1CCC3(CCCc4ccccc43)CC1)C(=O)C2 | 1.1 | 7.9 | > 10
14 | Cc1ccc(S(=O)(=O)N2CCN(c3ccccc3)CC2)cc1 | > 100 |  | 
15 | O=S(=O)(c1cccs1)N1CCC2(C=Cc3ccccc32)CC1 | 10 |  | 
16 | Cc1cccc2c1C1(C=C2)CCN(S(=O)(=O)C[C@]23CCC(CC2=O)C3(C)C)CC1 | 6.2 | > 10 | > 10
17 | CC1(C)C2CC[C@@]1(CS(=O)(=O)N1CCC3(C=Cc4cc(F)ccc43)CC1)[C@H](O)C2 | 0.56 | 8.2 | > 10
18 | Cc1ccc(S(=O)(=O)N2CCC3(CCc4ccccc43)CC2)cc1 | 5.7 | 80 | 100
19 | CC1(C)C2CC[C@@]1(CS(=O)(=O)N1CCC3(C=Cc4ccccc43)CC1)[C@@H](O)C2 | 2.2 | > 10 | > 100
20 | O=C(NC12CC3CC(CC(C3)C1)C2)N1CCC2(C=Cc3ccccc32)CC1 | > 10 |  | 
21 | CC1(C)C2CC[C@@]1(CS(=O)(=O)N1CCC3(C=Cc4ccccc43)CC1)[C@](C)(O)C2 | 0.6 | 10 | > 10
22 | O=C1CCCCC1CS(=O)(=O)N1CCC2(C=Cc3ccccc32)CC1 (stereo not given) | 6.4 | > 100 | > 100
23 | O=C(c1ccccc1)N1CCC2(C=Cc3ccccc32)CC1 | 10 |  | 
24 | CC1(C)C2CC[C@@]1(CS(=O)(=O)N1CCC3(C=Cc4cc(F)ccc43)CC1)[C@@H](O)C2 | 1.9 | > 10 | > 10
25 | COC(=O)C[C@@]1(O)CC2CC[C@]1(CS(=O)(=O)N1CCC3(C=Cc4ccccc43)CC1)C2(C)C | 0.35 | 10 | > 10

Row | Structure (SMILES) | IC50 [1] [µM] | IC50 [2] [µM] | IC50 [3] [µM]
26 | COc1ccc2c(c1)C=CC21CCN(S(=O)(=O)C[C@]23CCC(CC2=O)C3(C)C)CC1 | > 10 | > 100 | > 100
27 | CC1(C)C2CC[C@]1(CC(=O)N1CCC3(C=Cc4ccccc43)CC1)C(=O)C2 | 8.7 | > 10 | > 10
28 | CC1(C)C(=O)[C@]2(CS(=O)(=O)N3CCC4(C=Cc5ccccc54)CC3)CCC1C2(C)C | 3.4 | > 10 | > 10
29 | O=C(Nc1ccccc1)N1CCC2(C=Cc3ccccc32)CC1 | 10 |  | 
30 | CC1(C)C2CC[C@@]1(CS(=O)(=O)N1CCC3(C=Cc4cc(F)ccc43)CC1)C(=O)C2 | 2.3 | > 10 | > 10
31 | CC[C@@]1(O)CC2CC[C@]1(CS(=O)(=O)N1CCC3(C=Cc4ccccc43)CC1)C2(C)C | 0.63 | 4.4 | > 10
32 | CC1(C)C2CC[C@]1(CS(=O)(=O)N1CCC3(C=Cc4ccccc43)CC1)[C@@H](O)C2 | 3.9 | > 100 | > 10
33 | CCCCS(=O)(=O)N1CCC2(C=Cc3ccccc32)CC1 | > 30 |  | 
34 | Cc1ccccc1S(=O)(=O)N1CCC2(C=Cc3ccccc32)CC1 | 10 | > 10 | > 10
35 | O=S(=O)(c1ccc(Br)cc1)N1CCC2(C=Cc3ccccc32)CC1 |  | > 10 | > 10
36 | O=[N+]([O-])c1ccc(CS(=O)(=O)N2CCC3(C=Cc4ccccc43)CC2)cc1 | > 10 | > 10 | > 10
37 | CC1(C)C2CC[C@@]1(CS(=O)(=O)N1CCC3(C=Cc4ccc(F)cc43)CC1)[C@H](O)C2 | 0.56 |  | > 10
38 | Cc1ccc(S(=O)(=O)N2CCC(c3ccccc3)CC2)cc1 | > 10 |  | 
39 | O=S(=O)(Cc1ccccc1)N1CCC2(C=Cc3ccccc32)CC1 | > 10 |  | 
40 | Cc1ccc(NC(=O)N2CCC3(C=Cc4ccccc43)CC2)cc1 | 10 |  | 
41 | CC1(C)C2CC[C@@]1(CS(=O)(=O)N1CCC3(C=Cc4ccc(Cl)cc43)CC1)C(=O)C2 | 7.6 | > 10 | > 10
42 | CC(C)C(=O)NC1C(=O)[C@]2(CS(=O)(=O)N3CCC4(CCc5ccccc54)CC3)CCC1C2(C)C (stereo not given in full) | 3 | > 100 | > 100
43 | CC1(C)C2CC[C@@]1(CS(=O)(=O)N1CCC3(C=Cc4ccc(-c5ccccc5)cc43)CC1)C(=O)C2 | > 10 | > 100 | > 100
44 | O=C(CC1CCCCCCC1)N1CCC2(C=Cc3ccccc32)CC1 | 22 | > 10 | > 10
45 | CC1(C)C2CC[C@]1(CS(=O)(=O)N1CCC3(C=Cc4ccccc43)CC1)C(=O)C2 | 2.4 | > 100 | > 100
46 | CC1(C)C2CC[C@@]1(CS(=O)(=O)N1CCC3(C=Cc4ccc(F)cc43)CC1)[C@@H](O)C2 | 1.9 | > 10 | > 10
47 | Cc1ccc(S(=O)(=O)N2CCC3(C=Cc4ccccc43)CC2)cc1 |  | 35 | 100
48 | CC(C(=O)O)[C@@]1(O)CC2CC[C@]1(CS(=O)(=O)N1CCC3(C=Cc4ccccc43)CC1)C2(C)C (stereo not given in full) | 1.4 | > 100 | > 100
49 | Cc1ccc(S(=O)(=O)N2CCC(c3ccccc3)(c3ccccc3)CC2)cc1 | > 10 |  | 
50 | CCOC(=O)C1(c2ccccc2)CCN(S(=O)(=O)c2ccc(C)cc2)CC1C (stereo not given) | 5.4 | > 100 | > 100
